In experiment [1] the target is Receptor-type tyrosine-protein kinase FLT3 (Homo sapiens, UniProt P36888). Briefly: Inhibition of FLT3 (unknown origin).
In experiment [2] the target is Serine/threonine-protein kinase Nek1 (Homo sapiens) (UniProt Q96PY6). As to the kind of experiment: Inhibition of NEK1 in human SKCO1 cells at 1 uM after 4 hrs using biotin labeled DIKSQNIFLTK probe by mass-spectrometric analysis relative to control. In kind it is cell-based.
Experiment [3] addresses Mitogen-activated protein kinase kinase kinase 21 (Homo sapiens) (UniProt Q5TCX8). As to the kind of experiment: Inhibition of MLK4 in human SKCO1 cells at 1 uM after 4 hrs using biotin labeled DLKSSNILLLEK probe by mass-spectrometric analysis relative to control. Format: cell-based.
The target in experiment [4] is Receptor-type tyrosine-protein kinase FLT3 (Homo sapiens) (UniProt P36888). Briefly: Inhibition of human FLT3 (592 to 969 residues) expressed in bacterial expression system assessed as enzyme activity at 1 uM by KINOMEScan assay relative to control. Also noted: scale not given: the % may be the effect or the level left. A digest of the protocol: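 In vitro ATP-site competition binding assay across a panel of 456 kinases, with compound tested at 1 and 10 μM.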

For experiment [5], the target named is Ras GTPase-activating-like protein IQGAP1 (Homo sapiens) (UniProt P46940). Briefly: Binding affinity to IQGAP1 in human NCI-H358 cells at 1 uM by mass spectrometry based pull down assay. In kind it is cell-based.
For experiment [6], the target named is Mitochondrial import inner membrane translocase subunit TIM50 (Homo sapiens) (UniProt Q3ZCQ8). As to the kind of experiment: Binding affinity to TIMM50 in human NCI-H358 cells at 1 uM by mass spectrometry based pull down assay. In kind it is cell-based.
The target of experiment [7] is Protein phosphatase 1G (Homo sapiens) (UniProt O15355). Briefly: Binding affinity to PPM1G in human NCI-H358 cells at 1 uM by mass spectrometry based pull down assay. In kind it is cell-based.
For experiment [8], the target named is Citrate synthase, mitochondrial (Homo sapiens) (UniProt O75390). Briefly: Binding affinity to CS in human NCI-H23 cells at 1 uM by mass spectrometry based pull down assay. Format: cell-based.
The target of experiment [9] is ADP-ribosylation factor-like protein 8B (Homo sapiens) (UniProt Q9NVJ2). As to the kind of experiment: Binding affinity to ARL8B in human NCI-H23 cells at 1 uM by mass spectrometry based pull down assay. Format: cell-based.
The target of experiment [10] is Monofunctional C1-tetrahydrofolate synthase, mitochondrial (Homo sapiens) (UniProt Q6UB35). Briefly: Binding affinity to MTHFD1L in human NCI-H23 cells at 1 uM by mass spectrometry based pull down assay. In kind it is cell-based.
The target in experiment [11] is 80S Ribosome (Homo sapiens) (UniProt P08865+P42677+P62753+P15880+P23396+P61247+P62701+P22090+P46782+P62081+P62241+P46781+P46783+P62280+P25398+P62277+P62263+P62841+P62244+P62249+P08708+P62269+P39019+P60866+P63220+P62266+P62847+P62851+P62854+P62979+P62857+P62273+P62861+P39023+P36578+P46777+Q02878+P18124+P62424+P62917+P32969+P27635+P62906+P62913+P30050+P26373+P40429+P50914+P61313+P18621+Q07020+Q02543+P84098+P46778+P35268+P62829+P62750+P83731+P61254+P61353+P46776+P46779+P47914+P62888+P62899+P62910+P49207+P42766+P18077+Q9Y3U8+P83881+P61927+P61513+P63173+P62891+P62945+P05388+P05386). Briefly: Binding affinity to RPS11 in human NCI-H23 cells at 1 uM by mass spectrometry based pull down assay. In kind it is cell-based.

Experiment [12] has as its target T1, Serine/threonine-protein kinase Nek9 (Homo sapiens) (UniProt Q8TD19).
T1 sequence (whole entry): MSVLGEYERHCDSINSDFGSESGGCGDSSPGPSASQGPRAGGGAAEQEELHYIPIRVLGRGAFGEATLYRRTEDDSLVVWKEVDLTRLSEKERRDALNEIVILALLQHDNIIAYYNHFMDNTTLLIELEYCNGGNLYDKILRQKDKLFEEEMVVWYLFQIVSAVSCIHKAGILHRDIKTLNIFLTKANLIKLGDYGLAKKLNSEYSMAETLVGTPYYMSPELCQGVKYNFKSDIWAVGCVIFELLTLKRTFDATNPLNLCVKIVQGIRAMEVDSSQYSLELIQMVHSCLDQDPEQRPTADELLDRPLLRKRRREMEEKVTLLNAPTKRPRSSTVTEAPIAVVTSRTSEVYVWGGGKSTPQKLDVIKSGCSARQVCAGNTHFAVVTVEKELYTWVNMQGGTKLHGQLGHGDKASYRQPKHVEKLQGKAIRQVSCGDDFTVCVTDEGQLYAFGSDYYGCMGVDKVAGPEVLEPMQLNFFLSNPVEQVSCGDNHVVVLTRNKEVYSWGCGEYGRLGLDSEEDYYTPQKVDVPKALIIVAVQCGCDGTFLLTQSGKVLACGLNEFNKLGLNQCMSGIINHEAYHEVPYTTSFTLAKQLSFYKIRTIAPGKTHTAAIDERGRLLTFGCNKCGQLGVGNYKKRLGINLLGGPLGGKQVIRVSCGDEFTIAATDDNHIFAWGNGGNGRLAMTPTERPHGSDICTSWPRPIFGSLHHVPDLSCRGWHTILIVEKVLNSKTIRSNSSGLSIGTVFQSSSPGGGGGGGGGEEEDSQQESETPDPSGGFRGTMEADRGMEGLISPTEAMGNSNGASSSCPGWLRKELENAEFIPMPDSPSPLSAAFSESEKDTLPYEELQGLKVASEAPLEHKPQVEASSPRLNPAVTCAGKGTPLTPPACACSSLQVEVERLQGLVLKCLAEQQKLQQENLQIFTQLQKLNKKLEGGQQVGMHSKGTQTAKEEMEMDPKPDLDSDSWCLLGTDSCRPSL
As to the kind of experiment: Binding affinity to NEK9 in human NCI-H23 cells at 1 uM by mass spectrometry based pull down assay. In kind it is cell-based.

The target of experiment [13] is Pyrroline-5-carboxylate reductase 1, mitochondrial (Homo sapiens) (UniProt P32322). As to the kind of experiment: Binding affinity to PYCR1 in human NCI-H358 cells at 1 uM by mass spectrometry based pull down assay. In kind it is cell-based.
The target in experiment [14] is Lactoylglutathione lyase (Homo sapiens) (UniProt Q04760). As to the kind of experiment: Binding affinity to GLO1 in human NCI-H23 cells at 1 uM by mass spectrometry based pull down assay. Format: cell-based.
The target of experiment [15] is Deaminated glutathione amidase (Homo sapiens) (UniProt Q86X76). Briefly: Binding affinity to NIT1 in human NCI-H358 cells at 1 uM by mass spectrometry based pull down assay. Format: cell-based.
Experiment [16] concerns the target Nuclear receptor-binding factor 2 (Homo sapiens) (UniProt Q96F24). Briefly: Binding affinity to NRBF2 in human NCI-H23 cells at 1 uM by mass spectrometry based pull down assay. Format: cell-based.
In experiment [17] the target is Carbonyl reductase [NADPH] 1 (Homo sapiens) (UniProt P16152). Briefly: Binding affinity to CBR1 in human NCI-H358 cells at 1 uM by mass spectrometry based pull down assay. In kind it is cell-based.

pIC50: −log10 of the molar value. Calls of active or inactive are those of the source. The rule behind the calls is not given here.

Chain of Serine/threonine-protein kinase Nek1 (Homo sapiens) (Q96PY6 whole entry): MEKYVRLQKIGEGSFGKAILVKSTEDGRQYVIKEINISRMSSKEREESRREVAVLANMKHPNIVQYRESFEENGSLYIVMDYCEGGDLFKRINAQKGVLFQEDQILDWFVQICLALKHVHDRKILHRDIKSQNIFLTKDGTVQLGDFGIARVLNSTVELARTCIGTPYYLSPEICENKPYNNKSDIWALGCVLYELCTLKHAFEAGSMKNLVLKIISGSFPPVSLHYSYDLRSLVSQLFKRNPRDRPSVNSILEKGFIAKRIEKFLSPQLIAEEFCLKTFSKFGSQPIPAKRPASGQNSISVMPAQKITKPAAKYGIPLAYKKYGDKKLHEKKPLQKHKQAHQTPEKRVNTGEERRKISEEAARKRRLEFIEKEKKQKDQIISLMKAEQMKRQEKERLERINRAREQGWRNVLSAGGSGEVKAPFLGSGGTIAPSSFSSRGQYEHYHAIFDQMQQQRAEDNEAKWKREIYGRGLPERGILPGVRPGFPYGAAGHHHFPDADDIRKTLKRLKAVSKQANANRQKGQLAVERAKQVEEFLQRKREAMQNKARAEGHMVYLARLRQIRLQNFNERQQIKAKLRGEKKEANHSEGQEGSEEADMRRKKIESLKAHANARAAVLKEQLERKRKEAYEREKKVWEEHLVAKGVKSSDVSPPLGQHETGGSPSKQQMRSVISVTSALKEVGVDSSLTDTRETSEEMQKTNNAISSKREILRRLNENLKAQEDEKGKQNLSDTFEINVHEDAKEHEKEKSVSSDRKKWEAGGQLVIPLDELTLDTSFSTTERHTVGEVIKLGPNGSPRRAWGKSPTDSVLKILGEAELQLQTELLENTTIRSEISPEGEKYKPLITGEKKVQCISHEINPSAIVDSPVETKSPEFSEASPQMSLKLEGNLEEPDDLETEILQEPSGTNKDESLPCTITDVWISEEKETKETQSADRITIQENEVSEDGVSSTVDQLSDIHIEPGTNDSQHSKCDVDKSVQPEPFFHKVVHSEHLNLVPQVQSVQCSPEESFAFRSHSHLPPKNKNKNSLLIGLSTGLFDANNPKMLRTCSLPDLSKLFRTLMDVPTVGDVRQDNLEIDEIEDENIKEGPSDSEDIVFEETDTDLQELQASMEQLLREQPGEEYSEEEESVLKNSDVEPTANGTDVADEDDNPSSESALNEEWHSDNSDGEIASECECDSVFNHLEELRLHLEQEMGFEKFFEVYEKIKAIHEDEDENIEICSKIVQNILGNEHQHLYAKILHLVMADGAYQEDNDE
Chain of Protein phosphatase 1G (Homo sapiens) (O15355 whole entry): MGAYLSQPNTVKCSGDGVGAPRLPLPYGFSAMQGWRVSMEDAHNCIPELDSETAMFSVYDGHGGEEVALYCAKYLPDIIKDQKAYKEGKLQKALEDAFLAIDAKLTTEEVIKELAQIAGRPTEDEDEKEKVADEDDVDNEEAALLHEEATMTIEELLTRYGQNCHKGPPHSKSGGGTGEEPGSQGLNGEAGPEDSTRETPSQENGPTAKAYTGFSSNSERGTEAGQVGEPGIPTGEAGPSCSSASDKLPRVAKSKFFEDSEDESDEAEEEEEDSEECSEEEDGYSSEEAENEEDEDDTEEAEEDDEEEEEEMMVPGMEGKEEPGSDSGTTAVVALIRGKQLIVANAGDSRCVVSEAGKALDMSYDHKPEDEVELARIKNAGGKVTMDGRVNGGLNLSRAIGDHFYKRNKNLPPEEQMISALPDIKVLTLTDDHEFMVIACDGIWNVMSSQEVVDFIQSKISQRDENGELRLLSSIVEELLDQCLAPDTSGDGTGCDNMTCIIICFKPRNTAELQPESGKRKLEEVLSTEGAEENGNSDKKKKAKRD
Chain of Carbonyl reductase [NADPH] 1 (Homo sapiens) (P16152 whole entry): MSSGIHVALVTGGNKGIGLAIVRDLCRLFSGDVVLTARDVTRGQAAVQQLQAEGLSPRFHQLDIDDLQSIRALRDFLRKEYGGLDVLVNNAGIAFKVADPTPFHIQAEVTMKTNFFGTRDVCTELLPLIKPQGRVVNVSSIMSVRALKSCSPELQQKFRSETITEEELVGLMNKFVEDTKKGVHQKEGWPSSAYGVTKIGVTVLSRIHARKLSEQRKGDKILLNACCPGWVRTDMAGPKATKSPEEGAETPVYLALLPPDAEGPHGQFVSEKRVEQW
Chain of Pyrroline-5-carboxylate reductase 1, mitochondrial (Homo sapiens) (P32322 whole entry): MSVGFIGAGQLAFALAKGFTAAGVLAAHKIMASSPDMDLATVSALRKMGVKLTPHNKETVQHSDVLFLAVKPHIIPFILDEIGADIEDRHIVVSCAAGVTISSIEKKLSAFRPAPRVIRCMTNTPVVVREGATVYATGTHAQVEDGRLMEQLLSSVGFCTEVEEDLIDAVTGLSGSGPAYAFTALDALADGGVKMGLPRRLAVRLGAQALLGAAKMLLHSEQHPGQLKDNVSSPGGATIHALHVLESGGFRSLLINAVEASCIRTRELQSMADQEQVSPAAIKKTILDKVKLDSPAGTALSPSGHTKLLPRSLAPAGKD
Chain of Mitogen-activated protein kinase kinase kinase 21 (Homo sapiens) (Q5TCX8 whole entry, the tested form may be a part): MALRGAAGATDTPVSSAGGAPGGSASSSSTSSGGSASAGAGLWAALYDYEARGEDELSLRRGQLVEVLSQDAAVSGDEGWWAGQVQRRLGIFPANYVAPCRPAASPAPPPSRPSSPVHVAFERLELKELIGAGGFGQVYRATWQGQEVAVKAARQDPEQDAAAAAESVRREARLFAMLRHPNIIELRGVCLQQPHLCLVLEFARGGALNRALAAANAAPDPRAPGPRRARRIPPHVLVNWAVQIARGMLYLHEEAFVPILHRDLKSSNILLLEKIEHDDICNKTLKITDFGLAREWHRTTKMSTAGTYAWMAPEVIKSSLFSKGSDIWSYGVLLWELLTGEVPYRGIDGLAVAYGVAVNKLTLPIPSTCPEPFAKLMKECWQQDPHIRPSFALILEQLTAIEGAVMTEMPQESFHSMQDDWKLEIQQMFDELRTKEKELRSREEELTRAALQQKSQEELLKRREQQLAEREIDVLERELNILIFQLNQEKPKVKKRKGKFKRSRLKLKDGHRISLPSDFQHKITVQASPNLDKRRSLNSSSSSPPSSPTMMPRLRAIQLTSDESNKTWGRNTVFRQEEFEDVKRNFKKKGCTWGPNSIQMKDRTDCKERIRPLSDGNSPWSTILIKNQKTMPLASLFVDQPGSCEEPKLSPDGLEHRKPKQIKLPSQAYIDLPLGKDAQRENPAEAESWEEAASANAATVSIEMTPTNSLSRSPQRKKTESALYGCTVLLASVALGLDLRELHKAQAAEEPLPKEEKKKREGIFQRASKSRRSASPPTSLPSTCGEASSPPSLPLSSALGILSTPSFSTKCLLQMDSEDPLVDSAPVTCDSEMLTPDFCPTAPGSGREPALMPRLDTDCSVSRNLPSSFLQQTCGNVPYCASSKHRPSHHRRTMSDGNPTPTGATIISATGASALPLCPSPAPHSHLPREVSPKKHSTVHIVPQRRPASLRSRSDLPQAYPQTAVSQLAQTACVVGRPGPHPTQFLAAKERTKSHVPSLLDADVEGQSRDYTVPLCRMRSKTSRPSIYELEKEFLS
Chain of Monofunctional C1-tetrahydrofolate synthase, mitochondrial (Homo sapiens) (Q6UB35 whole entry): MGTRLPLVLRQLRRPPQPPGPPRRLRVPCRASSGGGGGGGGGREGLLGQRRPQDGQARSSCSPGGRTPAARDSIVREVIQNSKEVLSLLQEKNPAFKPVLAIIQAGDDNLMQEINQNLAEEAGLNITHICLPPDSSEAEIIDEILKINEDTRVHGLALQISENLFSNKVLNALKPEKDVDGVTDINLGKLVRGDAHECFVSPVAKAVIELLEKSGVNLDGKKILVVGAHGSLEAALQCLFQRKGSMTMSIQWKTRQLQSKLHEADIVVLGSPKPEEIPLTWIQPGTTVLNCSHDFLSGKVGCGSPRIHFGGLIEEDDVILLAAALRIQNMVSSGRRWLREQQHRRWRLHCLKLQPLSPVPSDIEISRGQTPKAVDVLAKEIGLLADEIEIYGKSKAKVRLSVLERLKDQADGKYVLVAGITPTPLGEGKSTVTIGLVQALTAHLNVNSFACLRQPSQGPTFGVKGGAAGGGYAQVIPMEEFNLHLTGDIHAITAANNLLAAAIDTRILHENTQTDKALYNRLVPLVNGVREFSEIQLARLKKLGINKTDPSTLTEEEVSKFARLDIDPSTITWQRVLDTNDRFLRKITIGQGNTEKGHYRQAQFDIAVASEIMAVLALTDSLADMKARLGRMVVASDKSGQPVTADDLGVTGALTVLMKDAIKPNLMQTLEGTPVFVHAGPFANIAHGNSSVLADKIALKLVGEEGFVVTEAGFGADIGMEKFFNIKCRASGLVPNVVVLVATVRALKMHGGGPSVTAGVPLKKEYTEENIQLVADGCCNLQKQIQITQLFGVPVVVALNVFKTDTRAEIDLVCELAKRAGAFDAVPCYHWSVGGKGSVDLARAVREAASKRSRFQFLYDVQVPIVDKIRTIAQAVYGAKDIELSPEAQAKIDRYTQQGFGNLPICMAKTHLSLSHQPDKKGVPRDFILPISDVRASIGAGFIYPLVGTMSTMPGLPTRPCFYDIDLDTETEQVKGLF
Chain of Citrate synthase, mitochondrial (Homo sapiens) (O75390 whole entry): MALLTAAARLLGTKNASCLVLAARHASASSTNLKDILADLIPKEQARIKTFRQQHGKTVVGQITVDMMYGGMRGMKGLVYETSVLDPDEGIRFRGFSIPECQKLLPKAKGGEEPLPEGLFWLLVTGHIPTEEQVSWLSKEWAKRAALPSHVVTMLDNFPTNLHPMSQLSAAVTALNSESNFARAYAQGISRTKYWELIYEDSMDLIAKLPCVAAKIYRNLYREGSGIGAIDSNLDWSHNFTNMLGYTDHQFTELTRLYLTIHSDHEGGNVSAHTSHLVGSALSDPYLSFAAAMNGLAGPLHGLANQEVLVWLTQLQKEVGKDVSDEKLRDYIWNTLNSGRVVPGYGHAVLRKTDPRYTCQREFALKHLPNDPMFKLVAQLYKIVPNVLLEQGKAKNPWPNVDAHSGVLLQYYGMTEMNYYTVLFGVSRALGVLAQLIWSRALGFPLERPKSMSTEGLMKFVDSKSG

`C=CC(=O)Nc1ccccc1Oc1nc(Nc2cnn(CCOC)c2)ncc1Cl`: in experiment [1], the pIC50 (usually the negative decadic logarithm of the IC50, by convention in mol/L) was 9.27. Moreover, the inhibition (usually the change of the read-out against control, counted positive when it falls) in experiment [2] was -7.4%.

Take `C=CC(=O)Nc1ccccc1Nc1nc(Nc2ccc(N3CCN(C)CC3)cc2)ncc1Cl`: the inhibition in experiment [3] is -1.1%.

Regarding `COc1cc(O)c2c(c1)/C=C/C[C@H](O)[C@H](O)C(=O)/C=C\C[C@H](C)OC2=O`, in experiment [4], the Activity was 4.2%.

Consider `C=CC(=O)Nc1ccccc1Nc1nc(Nc2ccc(N3CCN(CCOCCOCCOCCNC(=O)CCCC[C@@H]4SC[C@@H]5NC(=O)N[C@@H]54)CC3)cc2)ncc1Cl`, for which the outcome in [5], in experiment [6], in [7], in experiment [8], in experiment [9] and in [10] was Active. The outcome in [11], in experiment [12], in experiment [13], in [14], in experiment [15] and in experiment [16] was Active. The outcome in [17] was Active.

The values are drawn from ChEMBL document CHEMBL4118021, “Studies of TAK1-centered polypharmacology with novel covalent TAK1 inhibitors” (Bioorg Med Chem, 2017).
